For data set [1], the system named is Candida albicans. As to the kind of experiment: Induction of apoptosis in Candida albicans ATCC 90028 protoplast assessed as early apoptotic cells at 20 uM after 48 hrs Annexin V-FITC/propidium iodide staining based flow cytometric analysis (reference value: 3.00 +/- 1.65%). The data set is classed as functional.
The subject of data set [2] is Candida albicans. Kind of data set: Effect on dilpoid nuclei level in Candida albicans ATCC 90028 planktonic forms at 16 ug/ml by ethidium bromide staining based gel electrophoresis and confocal laser scanning microscopy. The data set is classed as functional, organism-based.
In data set [3] the test system is Candida albicans. As to the kind of experiment: Induction of apoptosis in Candida albicans ATCC 90028 protoplast assessed as viable cells at 20 uM after 48 hrs Annexin V-FITC/propidium iodide staining based flow cytometric analysis (reference value: 96.38 +/- 2.05%). In kind it is functional. A general note: Flow cytometry measures light scatter and fluorescence of single cells or particles in a stream.

Data set [4] concerns Candida albicans. Kind of data set: Antifungal activity against Candida albicans ATCC 90028 infected in Galleria mellonella larvae infected with 20 uM compound pre-treated cell suspensions assessed as melanization incubated in dark for 144 hrs at 30 degC and measured every 24 hrs (reference value: 65%). The data set is classed as functional.
The subject of data set [5] is Candida albicans. Kind of data set: Induction of apoptosis in Candida albicans ATCC 90028 protoplast assessed as late apoptotic cells at 20 uM after 48 hrs Annexin V-FITC/propidium iodide staining based flow cytometric analysis (reference value: 0.3 +/- 0.30%). The data set is classed as functional.
For data set [6], the system named is Candida albicans. As to the kind of experiment: Disruption of cell wall in Candida albicans SC5314 assessed as decrease in chitin level after 18 hrs by calcofluor white staining-based flow cytometric analysis. The data set is classed as functional, organism-based.
Data set [7] deals with Candida albicans. As to the kind of experiment: Fungicidal activity against Candida albicans ATCC 90028 assessed as log reduction in cell viability at 16 ug/ml after 48 hrs at 35 degC. In kind it is functional. The gist of the method:
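MFC assay on C. albicans ATCC 90028 following M27-A3, at the molar equivalent of 16 µg/mL. CFU of treated cells were compared with CFU of the untreated inoculum. Activity is given as lg R = lg CFU/mL control − lg CFU/mL treated, and lg R ≥3 was defined as fungicidal. Values are means of two independent experiments.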

In data set [8] the test system is Candida albicans. Kind of data set: Growth inhibition of Candida albicans ATCC 90028 at 0.0625 ug/ml incubated for 4 hrs at 35 degC by broth microdilution method relative to control. The conditions noted are these: ATCC 90028, 4 h, read-out: GI. In kind it is functional. (Broth dilution looks for growth in wells or tubes with falling amounts of substance.)
A short description of data set [9]: In-vitro chitinolytic activity of the compound assessed as p-nitrophenyl release from N-acetyl-beta-D-glucosaminide at 20 uM by chitinolytic activity assay. The data set is classed as functional.
In data set [10] the test system is Candida albicans. As to the kind of experiment: Antifungal activity against Candida albicans ATCC 90028 infected in Galleria mellonella larvae infected with 20 uM compound pre-treated cell suspensions assessed as reduction in larval hemocytes incubated in dark for 144 hrs at 30 degC and measured every 24 hrs by hematoxylin and eosin staining-based light microscopic analysis. In kind it is functional, organism-based.

The subject of data set [11] is Candida albicans. Kind of data set: Antibiofilm activity in Candida albicans ATCC 90028 assessed as late apoptotic morphological changes by measuring reddish-orange fluorescence at 20 uM after 18 hrs by acridine orange/ethidium bromide staining-based confocal laser scanning fluorescence microscopic analysis. The data set is classed as functional, organism-based.
The subject of data set [12] is Candida albicans. As to the kind of experiment: Inhibition of biofilm formation of Candida albicans ATCC 90028 after 48 hrs by XTT assay. In kind it is functional, organism-based. The conditions noted are these: ATCC 90028, 48 h. In general terms: Formazan colour is commonly taken as a measure of viable cells.
For data set [13], the system named is Candida albicans. As to the kind of experiment: Growth inhibition of Candida albicans ATCC 90028 at 0.125 ug/ml incubated for 4 hrs at 35 degC by broth microdilution method relative to control. The data set is classed as functional. The conditions noted are these: ATCC 90028, 4 h, read-out: GI.
Data set [14] has as its system Candida albicans. As to the kind of experiment: Antibiofilm activity in Candida albicans ATCC 90028 assessed as cell membrane lysis at 20 uM after 18 hrs by acridine orange/ethidium bromide staining-based confocal laser scanning fluorescence microscopic analysis. The data set is classed as functional, organism-based. The method, boiled down:
(§1)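 Unfixed biofilm cells were dual-stained in situ with acridine orange and ethidium bromide, each at 100 µg/mL. Confocal fluorescence and DIC imaging scored green AO nuclei, crescent-shaped chromatin, reddish-orange late apoptotic/necrotic cells and EB uptake, against untreated control biofilm. […]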

Data set [15] relates to Candida albicans. As to the kind of experiment: Antifungal activity against Candida albicans ATCC 90028 infected in Galleria mellonella larvae infected with 20 uM compound pre-treated cell suspensions assessed as reduction in fat body formation in dark for 144 hrs at 30 degC and measured every 24 hrs by hematoxylin and eosin staining-based light microscopic analysis. In kind it is functional, organism-based.

For data set [16], the system named is Candida albicans. Kind of data set: Antifungal activity against Candida albicans ATCC 90028 infected in Galleria mellonella larvae infected with 20 uM compound pre-treated cell suspensions assessed as reduction in fungal burden in dark for 144 hrs at 30 degC and measured every 24 hrs by hematoxylin and eosin staining-based light microscopic analysis. The data set is classed as functional, organism-based.

A further data set relates to Galleria mellonella. As to the kind of experiment: Toxicity in Candida albicans ATCC 90028 infected Galleria mellonella larvae infected with 20 uM compound pre-treated cell suspensions assessed as improvement in larvae health index scores incubated in dark for 144 hrs at 30 degC and measured every 24 hrs. The data set is classed as organism-based. The conditions noted are these: in vivo.

For data set [17], the system named is Candida albicans. As to the kind of experiment: Inhibition of biofilm formation of Candida albicans ATCC 90028 up to 20 uM […] by XTT assay. The data set is classed as functional, organism-based.
Data set [18] relates to Candida albicans. Kind of data set: Antibiofilm activity in Candida albicans ATCC 90028 assessed as increase in chitin distribution within biofilm cells at 20 uM after 18 hrs by calcofluor white staining-based confocal laser scanning microscopic analysis. In kind it is functional, organism-based.
The subject of data set [19] is Candida albicans. As to the kind of experiment: Induction of apoptosis in Candida albicans ATCC 90028 planktonic forms assessed as accumulation at subG1 phase at 1 to 128 ug/ml by ethidium bromide staining based gel electrophoresis and confocal laser scanning microscopy. The data set is classed as functional, organism-based.
In data set [20] the test system is Candida albicans. As to the kind of experiment: Induction of apoptosis in Candida albicans ATCC 90028 planktonic forms assessed as increase in DNA damage at 1 ug/ml by ethidium bromide staining based gel electrophoresis and confocal laser scanning microscopy. The data set is classed as functional, organism-based.
Data set [21] deals with Candida albicans. As to the kind of experiment: Antibiofilm activity in Candida albicans ATCC 90028 assessed as early apoptotic morphological changes by measuring crescent-shaped nuclei at 248 uM after 18 hrs by acridine orange/ethidium bromide staining-based confocal laser scanning fluorescence microscopic analysis. In kind it is functional. The gist of the method: as §1

Data set [22] concerns Candida albicans. As to the kind of experiment: Antifungal activity against Candida albicans ATCC 90028 infected in Galleria mellonella larvae infected with 31 uM compound pre-treated cell suspensions assessed as larvae survival incubated in dark for 144 hrs at 30 degC and measured every 24 hrs (reference value: 80%). The data set is classed as functional.
Data set [23] deals with Candida albicans. Kind of data set: Inhibition of biofilm formation of Candida albicans ATCC 90028 at 248 uM […] by XTT assay. In kind it is functional.
Data set [24] has as its system Candida albicans. Kind of data set: Induction of chitinase release in Candida albicans ATCC 90028 assessed as p-nitrophenyl release from N-acetyl-beta-D-glucosaminide at 248 uM by chitinolytic activity assay. In kind it is functional, organism-based.
Data set [25] has as its system Candida albicans. As to the kind of experiment: Antifungal activity against Candida albicans ATCC 90028 infected in Galleria mellonella larvae infected with 31 uM compound pre-treated cell suspensions assessed as reduction in fungal burden in dark for 144 hrs at 30 degC and measured every 24 hrs by hematoxylin and eosin staining-based light microscopic analysis. In kind it is functional, organism-based.

For data set [26], the system named is Candida albicans. As to the kind of experiment: Antifungal activity against Candida albicans ATCC 90028 infected in Galleria mellonella larvae infected with 31 uM compound pre-treated cell suspensions assessed as reduction in fungal cell nodules in dark for 144 hrs at 30 degC and measured every 24 hrs by hematoxylin and eosin staining-based light microscopic analysis. In kind it is functional, organism-based.

Data set [27] relates to Candida albicans. Kind of data set: Antifungal activity against Candida albicans ATCC 90028 infected in Galleria mellonella larvae infected with 31 uM compound pre-treated cell suspensions assessed as reduction in larval hemocytes incubated in dark for 144 hrs at 30 degC and measured every 24 hrs by hematoxylin and eosin staining-based light microscopic analysis. The data set is classed as functional, organism-based.

Data set [28] relates to Candida albicans. Kind of data set: Antibiofilm activity in Candida albicans ATCC 90028 assessed as late apoptotic morphological changes by measuring reddish-orange fluorescence at 248 uM after 18 hrs by acridine orange/ethidium bromide staining-based confocal laser scanning fluorescence microscopic analysis. The data set is classed as functional, organism-based. The method, boiled down: as §1

Activity calls are given as the source filed them.

Take `CC(Cn1cnc2c1c(=O)n(C)c(=O)n2C)OCc1cn(CCCn2nc3c(Br)c(Br)c(Br)c(Br)c3n2)nn1` (stereo not drawn): the Activity in the data set with Candida albicans [1] is 2.87%; with Candida albicans [3] it was 2.87%; in the data set with Candida albicans [4], 80%; in the data set with Candida albicans [5] it was 0.22%; in the data set on Candida albicans [6], “Dose-dependent effect”; in data set [9], 0.01 to 0.03 µmol/min. Also, in the data set on Galleria mellonella, the Activity result is reported as “Toxic”. The result with Candida albicans [2] was inactive. In addition, in the data set with Candida albicans [7], the “log(activity)” value is on record as 8. Besides, in the data set on Candida albicans [8], the inhibition of growth at 0.0625 µg/mL stood at 99%. Moreover, the result with Candida albicans [10], in the data set with Candida albicans [11], in the data set on Candida albicans [14], in the data set on Candida albicans [15], in the data set with Candida albicans [16] and in the data set with Candida albicans [18] was Active. The midpoint of inhibition in the data set with Candida albicans [12], the IC50, lay at 20 µM. Further, the inhibition of growth at 0.125 µg/mL in the data set on Candida albicans [13] worked out at 99%. Also, the inhibition (usually the percentage by which the read-out fell short of the control) in the data set with Candida albicans [17] is “inactive”.

On to `CC(CN1c2ccccc2Sc2ccccc21)OC(=O)OC(C)Cn1cnc2c1c(=O)n(C)c(=O)n2C` (stereo not drawn), for which the outcome in the data set on Candida albicans [19], with Candida albicans [20] and in the data set with Candida albicans [24] was inactive. Further, in the data set with Candida albicans [7], the “log(activity)” value is 8. Also, the inhibition of growth at 0.0625 µg/mL in the data set on Candida albicans [8] worked out at 99.1%. Besides, the “fold change (FC)” value in the data set with Candida albicans [21] is reported as 2. Besides, in the data set with Candida albicans [22], the survival at 31 µM is 95%. In the data set on Candida albicans [12], inhibition was half-maximal at 248 µM (IC50). For the same molecule, the inhibition of growth at 0.125 µg/mL in the data set with Candida albicans [13] came to 99.1%. This molecule also displayed an inhibition at 248 µM in the data set on Candida albicans [23] of 61%. Moreover, the result in the data set with Candida albicans [25], in the data set on Candida albicans [26], in the data set on Candida albicans [27] and with Candida albicans [28] was Active.
